Assay results from ChEMBL document CHEMBL1123174, “Inhibitors of Bacillus subtilis DNA polymerase III. Influence of modifications in the pyrimidine ring of anilino- and (benzylamino)pyrimidines” (J Med Chem, 1986).
One block for each molecule: values may come before it.

What was measured:
[1] = molecular target: T1, DNA polymerase III PolC-type (Bacillus subtilis (strain 168), UniProt P13267); assay: Compound was tested for its inhibitory activity against Bacillus subtilis […] using DNA Polymerase assay; IA=Inactive
T1 sequence (P13267 whole entry, the tested form may be a part): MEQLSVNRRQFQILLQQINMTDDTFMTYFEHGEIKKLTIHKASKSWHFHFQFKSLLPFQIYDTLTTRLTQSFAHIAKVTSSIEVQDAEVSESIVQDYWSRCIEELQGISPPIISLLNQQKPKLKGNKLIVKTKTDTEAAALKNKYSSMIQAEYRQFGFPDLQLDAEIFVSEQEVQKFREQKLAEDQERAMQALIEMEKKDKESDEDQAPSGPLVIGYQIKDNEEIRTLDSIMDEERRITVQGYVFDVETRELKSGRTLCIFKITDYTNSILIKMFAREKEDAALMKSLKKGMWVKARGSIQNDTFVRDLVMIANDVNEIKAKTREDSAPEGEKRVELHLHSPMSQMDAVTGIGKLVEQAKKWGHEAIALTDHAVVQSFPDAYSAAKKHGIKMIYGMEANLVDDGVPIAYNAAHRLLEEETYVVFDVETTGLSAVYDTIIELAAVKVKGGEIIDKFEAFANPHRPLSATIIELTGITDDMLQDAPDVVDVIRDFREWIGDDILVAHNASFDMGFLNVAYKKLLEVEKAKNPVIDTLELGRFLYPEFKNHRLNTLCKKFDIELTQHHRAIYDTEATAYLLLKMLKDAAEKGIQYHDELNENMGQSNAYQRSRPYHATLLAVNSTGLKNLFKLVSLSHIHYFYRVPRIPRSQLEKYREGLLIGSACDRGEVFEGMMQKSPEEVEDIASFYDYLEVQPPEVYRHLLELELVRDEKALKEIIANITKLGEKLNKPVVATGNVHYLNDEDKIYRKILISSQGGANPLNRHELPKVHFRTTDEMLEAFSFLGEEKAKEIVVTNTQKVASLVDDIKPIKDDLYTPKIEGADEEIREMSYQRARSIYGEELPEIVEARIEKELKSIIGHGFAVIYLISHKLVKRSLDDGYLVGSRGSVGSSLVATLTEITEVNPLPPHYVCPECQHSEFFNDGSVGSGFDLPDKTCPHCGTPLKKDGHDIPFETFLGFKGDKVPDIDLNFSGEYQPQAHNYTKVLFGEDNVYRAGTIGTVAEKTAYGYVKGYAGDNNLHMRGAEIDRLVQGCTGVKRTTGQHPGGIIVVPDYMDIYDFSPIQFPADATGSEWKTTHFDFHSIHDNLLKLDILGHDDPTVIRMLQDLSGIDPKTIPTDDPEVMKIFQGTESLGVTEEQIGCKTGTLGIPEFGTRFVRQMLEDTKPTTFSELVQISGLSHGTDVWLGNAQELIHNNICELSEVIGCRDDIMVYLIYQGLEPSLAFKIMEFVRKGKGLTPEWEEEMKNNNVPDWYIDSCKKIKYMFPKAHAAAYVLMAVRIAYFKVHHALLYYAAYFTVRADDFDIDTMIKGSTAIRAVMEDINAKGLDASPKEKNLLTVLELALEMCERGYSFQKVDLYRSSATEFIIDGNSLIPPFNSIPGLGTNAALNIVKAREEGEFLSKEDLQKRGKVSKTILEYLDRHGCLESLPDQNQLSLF
Summary of the method: (§1)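 B. subtilis DNA polymerase III assayed as a truncated reaction: the nucleotide competing with the inhibitor class (dGTP or dATP) was omitted from the mix.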

[2] = molecular target: T1, DNA polymerase III PolC-type; assay: Compound was tested for its inhibitory activity against Bacillus subtilis DNA topoisomerase III using DNA Polymerase assay; summary of the method: as §1
[3] = molecular target: T1, DNA polymerase III PolC-type; assay: Compound was tested for its inhibitory activity against DNA topoisomerase III Polymerase III using DNA Polymerase assay; IA=Inactive; summary of the method: as §1
[4] = molecular target: T1, DNA polymerase III PolC-type; assay: Concentration producing 50% inhibition of Bacillus subtilis DNA polymerase III in the absence of dATP using DNA Polymerase assay; NA=Inactive; summary of the method: as §1
[5] = molecular target: T1, DNA polymerase III PolC-type; assay: Concentration producing 50% inhibition of Bacillus subtilis DNA polymerase III in the absence of dGTP using DNA Polymerase assay; conditions: read-out: Ki; summary of the method: as §1
[6] = molecular target: T1, DNA polymerase III PolC-type; assay: Concentration producing 50% inhibition of Bacillus subtilis […] in the absence using DNA Polymerase assay
[7] = molecular target: T1, DNA polymerase III PolC-type; assay: Concentration producing 50% inhibition of Bacillus subtilis DNA polymerase III in the absence of dATP using DNA Polymerase assay; NA= Inactive; summary of the method: as §1
[8] = molecular target: T1, DNA polymerase III PolC-type; assay: Concentration producing 50% inhibition of Bacillus subtilis […] in the presence of dATP using DNA Polymerase assay
[9] = molecular target: T1, DNA polymerase III PolC-type; assay: Concentration producing 50% inhibition of Bacillus subtilis […] in the presence of dGTP using DNA Polymerase assay

Compound: O=Nc1c(O)nc(O)nc1NCc1ccccc1
Ki [3]: Not Active

Compound: O=c1[nH]c(NCc2ccccc2)c(I)c(=O)[nH]1
IC50 [5]: 9 µM

Compound: Cc1ccc(Nc2[nH]c(=O)[nH]c(=O)c2C)cc1
IC50 [5]: 1580 µM

Compound: CCc1c(O)nc(O)nc1NCc1ccccc1
IC50 [5]: 2820 µM

Compound: O=c1nc(NCc2ccccc2)[nH]c(=O)[nH]1
IC50 [5]: 20 µM

Compound: Cc1ccc(Nc2nc(=O)[nH]c(=O)[nH]2)cc1
IC50 [5]: 70 µM

Compound: O=c1cc(NCc2ccccc2)[nH]c(=O)[nH]1
Ki [9]: 7.5 µM

Results, then the molecule that gave them:

Ki [1]: Not Active
Compound: Cc1ccc(Nc2nc(O)nc(O)c2N=O)cc1

Ki [2]: 17 µM
Compound: Nc1nc(Cl)cc(NCc2ccccc2)n1

Ki [4]: Not Active
Compound: Nc1nc(NCc2ccccc2)cc(SCc2ccccc2)n1

IC50 [5]: 9 µM
Compound: Oc1nc(O)c(Br)c(NCc2ccccc2)n1

Ki [4]: Not Active
Compound: CCc1c(O)nc(O)nc1Nc1ccc(C)cc1

Ki [6]: 436 µM
Compound: Cc1c(O)nc(O)nc1NCc1ccccc1

Ki [7]: Not Active
Compound: Nc1nc(NCc2ccccc2)cc(SCc2ccc(Cl)cc2)n1

Ki [8]: 33 µM
Compound: Nc1nc(O)cc(NCc2ccccc2)n1

Ki [8]: 2 µM
Compound: Nc1nc(O)cc(Nc2ccc3c(c2)CCC3)n1

IC50 [5]: 14 µM
Compound: Cc1ccc(Nc2nc(O)nc(O)c2Br)cc1

Ki [9]: 0.4 µM
Compound: Oc1cc(Nc2ccc3c(c2)CCC3)nc(O)n1
